Screens: PubChem BioAssay, The Scripps Research Institute Molecular Screening Center
Rows were chosen to be rich in hits. Some 4.6% of all compounds tested hit in one or more screens of this group.
OX1R antag-1: OX1R (HCRTR1) antagonists, primary screen, fluorescence, CHO/OX1R cells, Fluo-8 calcium, orexin A. Orexin/Hypocretin receptor type 1 (Homo sapiens), O43613. Fluo-8 calcium fluorescence. inhibition, % at 5 µM. 330,000 compounds, 0.43% hits. AID 434989, 2010;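 active means inhibition above its plate's threshold, mean inhibition of all tested compounds on the plate plus 3 SD, cut at about 37% in these data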;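 further: 0% = orexin A challenge wells and 100% = SB-334867-A antagonist wells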
Target sequence (O43613 whole entry, looked up): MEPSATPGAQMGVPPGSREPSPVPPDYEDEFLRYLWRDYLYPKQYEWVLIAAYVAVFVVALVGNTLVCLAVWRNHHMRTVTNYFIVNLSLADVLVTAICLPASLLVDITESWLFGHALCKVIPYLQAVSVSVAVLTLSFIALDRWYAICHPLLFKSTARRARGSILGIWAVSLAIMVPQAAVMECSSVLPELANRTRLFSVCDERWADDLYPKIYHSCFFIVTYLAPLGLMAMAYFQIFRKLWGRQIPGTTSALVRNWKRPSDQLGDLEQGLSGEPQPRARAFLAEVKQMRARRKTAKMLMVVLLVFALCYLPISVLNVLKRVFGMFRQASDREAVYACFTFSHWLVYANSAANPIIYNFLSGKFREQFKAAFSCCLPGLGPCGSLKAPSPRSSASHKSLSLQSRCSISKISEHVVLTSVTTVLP
OX1R antag-2: antagonists of human orexin 1 receptor (OX1R) | 330,000 compounds, 1.8% hits | OX1R-expressing cells, FRET antagonist read-out | AID 485270, 2010 | Orexin/Hypocretin receptor type 1 (Homo sapiens), O43613 | inhibition, % at 6.6 µM; in the data active means inhibition mostly above about 38%, no sharp cut-off; inactive means mostly below about 40%;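 further: 0% = agonist challenge alone and 100% = reference antagonist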
CHO parental Ca: ATP-evoked calcium signal inhibitors, parental CHO, primary screen, counter-screen for OX1R antagonist project, cell-based, fluorescence, Fluo-8 calcium dye; inhibition, % at 5.6 µM; 330,000 compounds, 0.63% hits; parental CHO-K1, ATP-induced calcium, Fluo-8 fluorescence; AID 463079, 2010;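 active means inhibition above that plate's mean sample inhibition plus 3 SD, cut at about 26% in these data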;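 further: 0% = ATP-challenged DMSO wells and 100% = DMSO wells without ATP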
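Assay system – parental CHO cells · Reagent – ATP stimulus · Detection – intracellular calcium via Fluo-8 no-wash fluorescent dye · Evaluation – percent inhibition of ATP-evoked calcium rise, normalized to controls · Controls – ATP wells versus no-ATP DMSO wells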
TAAR1 agonist: human TAAR1 agonists, primary screen, Fluo-8 calcium fluorescence, CHO RD-HGA16 cells; vehicle wells 0%, saturating PEA agonist 100%; activation, % at 3 µM; Trace amine-associated receptor 1 (Homo sapiens), Q96RJ0; 360,000 compounds, 0.99% hits; AID 624467, 2012;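 active means activation above the mean activation of all test compounds in the run plus 3 SD, cut at about 38% in these data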
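Assay system – CHO-derived RD-HGA16 cells with stable Gα16 and human TAAR1 · Compound dosing – one-point dosing at 3 µM (nominal) · Incubation – 17-24 h seeding, 75 min 37 °C dye, 30 min RT · Measured by – kinetic Fluo-8 calcium fluorescence · Control set – DMSO vehicle as 0%, PEA at EC100 as 100% · Repeats – single well for each compound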
GPR7 antag: GPR7 receptor antagonists, primary screen, cell-based, fluorescence, single concentration; Neuropeptides B/W receptor type 1 (Homo sapiens), P48145; GPR7-expressing cells, fluorescence antagonist assay; inhibition, % at 4.4 µM; 290,000 compounds, 1.1% hits; AID 1861, 2009; in the data active means inhibition above about 16%, passing the limit was not always enough;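 further: cells stimulated with the agonist NPW; 0% = agonist with vehicle and 100% = vehicle without agonist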
TAAR1 antagonist: human TAAR1 antagonists, primary screen, Fluo-8 calcium fluorescence, CHO RD-HGA16 cells; Trace amine-associated receptor 1 (Homo sapiens), Q96RJ0; antagonist; inhibition, % at 3 µM; 360,000 compounds, 1.5% hits;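 active means inhibition above a per-plate cutoff, the mean inhibition of test compounds on that plate plus 3 SD, cut at about 49% in these data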;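 further: 0% = DMSO plus EC80 beta-PEA response and 100% = DMSO alone without agonist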
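Material: CHO RD-HGA16 cells bearing hTAAR1; compound dosing: one-point dosing, 3 µM nominal final; schedule: dye loading 75 min at 37 °C, then 30 min room temperature; measured by: calcium fluorescence with Fluo-8; control set: vehicle and agonist controls; replication: n of 1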
TAAR1 ag conf: human TAAR1 agonists, retest of hits, confirmation, Fluo-8 calcium fluorescence, CHO RD-HGA16 cells | shares compounds with TAAR1 agonist | scaled: DMSO 0%, maximal phenethylamine 100% | activation, % at 3 µM | 2,400 compounds, 82% hits | AID 651783, 2012;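 active means activation above a cutoff set at the run's mean compound activation plus 3 SD, cut at about 39% in these data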
Ga16 ag counter: nonselective calcium mobilization agonists, CHO-Ga16 cells, counter-screen for hTAAR1 agonist project, cell-based, fluorescence, CHO-Ga16 parental line; shares compounds with TAAR1 agonist; Fluo-8 calcium fluorescence; normalized to maximal ATP response, DMSO zero; activation, % at 3 µM; 2,400 compounds, 50% hits; AID 651787, 2012;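 active means activation above the run cutoff, the mean activation over all tested wells plus 3 SD, cut at about 12% in these data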;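 further: 0% = DMSO wells and 100% = maximal ATP response on the peak over basal ratio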
TAAR1 desens: TAAR1 desensitization by agonist hits, confirmation, counter-screen for TAAR1 agonist project, cell-based, fluorescence, tachyphylaxis; CHO RD-HGA16 hTAAR1, Fluo-8 calcium, beta-PEA response inhibition; shares compounds with TAAR1 agonist; 2,400 compounds, 46% hits; inhibition, % at 3 µM; AID 651951, 2012;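 active means inhibition above the run cutoff, the mean inhibition of all test compounds plus 3 SD, cut at about 49% in these data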;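 further: beta-PEA stimulus applied at its EC80; loss of beta-PEA calcium signal after compound pretreatment read as receptor desensitization; 0% = DMSO with beta-PEA at EC80 and 100% = DMSO alone without agonist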
Ga16 nonsel ant: inhibition of ATP-evoked calcium response in CHO-Ga16 cells, counter-screen for TAAR1 agonist project, cell-based, fluorescence. shares compounds with TAAR1 agonist. CHO-Ga16 ATP-induced calcium, Fluo-8 fluorescence. inhibition, % at 3 µM. 2,400 compounds, 39% hits. AID 651952, 2012;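 active means inhibition above the plate's mean compound inhibition plus 3 SD, computed per plate, cut at about 22% in these data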;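 further: 0% = EC80 ATP with DMSO and 100% = DMSO wells without ATP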
Starred values were filed as active, the others as inactive; x = not tested or not shown.

SMILES	OX1R antag-1	OX1R antag-2	CHO parental Ca	TAAR1 agonist	GPR7 antag	TAAR1 antagonist	TAAR1 ag conf	Ga16 ag counter	TAAR1 desens	Ga16 nonsel ant
Cc1ccc(C(=O)N(CC(=O)NC2CCCC2)c2ccccc2C)s1	0	25	-23	0	-4	-7	x	x	x	x
Cc1cc(/C=C(\C#N)C(N)=O)c(C)n1-c1ccc(N2CCOCC2)c([N+](=O)[O-])c1	-19	40	-24	91*	-7	17	114*	53*	73*	29*
CCN(CC)S(=O)(=O)c1ccc(C(=O)NCCSc2c[nH]c3ccccc23)cc1	-29	16	-8	55*	-5	86*	1	3	16	17
Cc1ccc(C(=O)N2CCC[C@@H]2C(=O)N2CCC[C@H]2C(=O)NCc2ccccc2)cc1	x	x	x	-2	x	-2	x	x	x	x
COc1ccccc1CCNC(=O)C(=O)NCC1CCCN1S(=O)(=O)c1ccccc1 (stereo not drawn)	20	49*	-33	49*	x	59*	72*	8	65*	31*
Cc1c(C(=O)NNC(=O)c2ccccc2O)oc2ccccc12	x	x	x	0	x	-15	x	x	x	x
Cc1ccc(-c2nn(-c3cccc(F)c3)cc2CN2CCN(c3ccccn3)CC2)o1	-35	13	-23	3	-9	-22	x	x	x	x
O=C(NCCc1ccccc1Cl)[C@@H]1CCCN1C(=O)[C@H](Cc1cccnc1)NC(=O)N1CCOCC1	x	x	x	49*	x	11	77*	0	46	5
Nc1sc2c(c1C(=O)NCCc1ccccc1)CCC2	-36	5	-6	54*	-2	29	81*	3	61*	7
COCCN(C(=O)c1csnn1)C(C(=O)NC1CCCCC1)c1ccc(C)cc1 (stereo not drawn)	-17	11	-15	-3	-6	-1	x	x	x	x
NC(COCc1ccccc1)c1csc(NC(=O)Nc2cccc(Cl)c2)n1 (stereo not drawn)	x	x	x	58*	x	43	51*	22*	47	41*
O=C(/C=C/c1ccc([N+](=O)[O-])cc1)N1CCN(Cc2ccccc2)CC1	-6	37	4	2	27	-2	x	x	x	x
CCOc1ccc(NS(=O)(=O)c2ccc(C(=O)NCC(c3ccco3)N(C)C)cc2)cc1 (stereo not drawn)	-4	10	5	89*	x	31	80*	50*	47	39*
CN(C(=O)[C@@H](Cc1ccccc1)NC(=O)[C@H]1O[C@@H](n2cnc3c(=O)[nH]c(N)nc32)[C@H](O)[C@@H]1O)C1CCCCC1	x	x	x	1	x	-8	x	x	x	x
CN(C)S(=O)(=O)c1cccc(CNCC2COc3ccccc3O2)c1 (stereo not drawn)	-15	-4	-14	59*	10	-13	88*	21*	34	2
Cc1ccc(S(=O)(=O)Nc2nc(-c3ccccc3)cs2)cc1	-8	8	18	2	-16	-23	x	x	x	x
